pIC50: −log10 of the molar value.
How the values were obtained:
[1] = molecular target: Cruzipain (Trypanosoma cruzi) (UniProt P25779); assay: Inhibition of recombinant Trypanosoma cruzi cruzain at 5 uM using Z-FR-AMC as substrate and measured at 12 sec interval for 5 mins without preincubation by fluorimetric analysis relative to control
Procedure, shortened: (§1)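 Recombinant rhodesain or cruzain (1 nM) in 0.1 M sodium acetate pH 5.5, 0.01% Triton X-100, 1 mM β-mercaptoethanol. Compound at a single concentration, either without or after 10 min enzyme pre-incubation. Inhibition is relative to DMSO, with E-64 as positive control. Done in duplicate (primary screen) or triplicate.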

[2] = molecular target: Cruzipain (Trypanosoma cruzi) (UniProt P25779); assay: Inhibition of recombinant Trypanosoma cruzi cruzain at 5 uM using Z-FR-AMC as substrate preincubated for 10 mins followed by substrate addition and measured at 12 sec interval for 5 mins by fluorimetric analysis relative to control; details: time 15.0 min; procedure, shortened: as §1
[3] = molecular target: Rhodesain (Trypanosoma brucei rhodesiense) (UniProt Q95PM0); assay: Inhibition of recombinant Trypanosoma brucei rhodesain expressed in Pichia pastoris at 5 uM using Z-FR-AMC as substrate and measured at 12 sec interval for 5 mins without preincubation by fluorimetric analysis relative to control; procedure, shortened: as §1
Sequence of Rhodesain (Trypanosoma brucei rhodesiense) (Q95PM0 1-450): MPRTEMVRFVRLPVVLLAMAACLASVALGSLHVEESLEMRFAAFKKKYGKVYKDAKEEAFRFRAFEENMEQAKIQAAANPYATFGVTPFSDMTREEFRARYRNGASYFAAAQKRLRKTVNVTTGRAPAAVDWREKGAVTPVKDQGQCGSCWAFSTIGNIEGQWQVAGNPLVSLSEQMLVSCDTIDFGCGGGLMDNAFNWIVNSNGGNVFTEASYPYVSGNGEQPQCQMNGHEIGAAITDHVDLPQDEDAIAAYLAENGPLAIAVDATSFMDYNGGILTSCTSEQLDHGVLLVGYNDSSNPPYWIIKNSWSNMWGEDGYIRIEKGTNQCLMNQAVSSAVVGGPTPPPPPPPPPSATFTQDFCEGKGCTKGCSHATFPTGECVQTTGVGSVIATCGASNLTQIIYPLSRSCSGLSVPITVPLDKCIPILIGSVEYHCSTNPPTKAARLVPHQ

[4] = molecular target: Rhodesain (Trypanosoma brucei rhodesiense) (UniProt Q95PM0); assay: Inhibition of recombinant Trypanosoma brucei rhodesain expressed in Pichia pastoris at 5 uM using Z-FR-AMC as substrate preincubated for 10 mins followed by substrate addition and measured at 12 sec interval for 5 mins by fluorimetric analysis relative to control; details: time 15.0 min; procedure, shortened: as §1
[5] = molecular target: Cruzipain (Trypanosoma cruzi) (UniProt P25779); assay: Inhibition of recombinant Trypanosoma cruzi cruzain at 10 uM using Z-FR-AMC as substrate and measured at 12 sec interval for 5 mins without preincubation by fluorimetric analysis relative to control
Procedure, shortened: as §1, with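 “pre-incubation. Z-FR-AMC 2.5 µM, read at 340/440 nm every 12 s for 5 min.” for “pre-incubation.”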

[6] = molecular target: Cruzipain (Trypanosoma cruzi) (UniProt P25779); assay: Inhibition of recombinant Trypanosoma cruzi cruzain at 10 uM using Z-FR-AMC as substrate preincubated for 10 mins followed by substrate addition and measured at 12 sec interval for 5 mins by fluorimetric analysis relative to control; details: time 15.0 min
Procedure, shortened: as §1, with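 “pre-incubation. Z-FR-AMC 2.5 µM, read at 340/440 nm every 12 s for 5 min.” for “pre-incubation.”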

[7] = molecular target: Rhodesain (Trypanosoma brucei rhodesiense) (UniProt Q95PM0); assay: Inhibition of recombinant Trypanosoma brucei rhodesain expressed in Pichia pastoris at 10 uM using Z-FR-AMC as substrate and measured at 12 sec interval for 5 mins without preincubation by fluorimetric analysis relative to control
Procedure, shortened: as §1, with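 “pre-incubation. Z-FR-AMC 2.5 µM, read at 340/440 nm every 12 s for 5 min.” for “pre-incubation.”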

[8] = molecular target: Rhodesain (Trypanosoma brucei rhodesiense) (UniProt Q95PM0); assay: Inhibition of recombinant Trypanosoma brucei rhodesain expressed in Pichia pastoris at 10 uM using Z-FR-AMC as substrate preincubated for 10 mins followed by substrate addition and measured at 12 sec interval for 5 mins by fluorimetric analysis relative to control; details: time 15.0 min
Procedure, shortened: as §1, with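 “pre-incubation. Z-FR-AMC 2.5 µM, read at 340/440 nm every 12 s for 5 min.” for “pre-incubation.”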

[9] = molecular target: Cruzipain (Trypanosoma cruzi) (UniProt P25779); assay: Inhibition of recombinant Trypanosoma cruzi cruzain at 100 uM using Z-FR-AMC as substrate and measured at 12 sec interval for 5 mins without preincubation by fluorimetric analysis relative to control
Procedure, shortened: as §1, with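 “pre-incubation. Z-FR-AMC 2.5 µM, read at 340/440 nm every 12 s for 5 min.” for “pre-incubation.”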

[10] = molecular target: Cruzipain (Trypanosoma cruzi) (UniProt P25779); assay: Inhibition of recombinant Trypanosoma cruzi cruzain at 100 uM using Z-FR-AMC as substrate preincubated for 10 mins followed by substrate addition and measured at 12 sec interval for 5 mins by fluorimetric analysis relative to control; details: time 15.0 min
Procedure, shortened: as §1, with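 “pre-incubation. Z-FR-AMC 2.5 µM, read at 340/440 nm every 12 s for 5 min.” for “pre-incubation.”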

[11] = molecular target: Rhodesain (Trypanosoma brucei rhodesiense) (UniProt Q95PM0); assay: Inhibition of recombinant Trypanosoma brucei rhodesain expressed in Pichia pastoris at 100 uM using Z-FR-AMC as substrate and measured at 12 sec interval for 5 mins without preincubation by fluorimetric analysis relative to control
Procedure, shortened: (§2)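 Run with no pre-incubation or with 10 min enzyme-compound pre-incubation. Fluorescence read at 340/440 nm. Concentration was set by solubility under assay conditions. Inhibition is against DMSO, with E-64 as positive control; triplicate.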

[12] = molecular target: Rhodesain (Trypanosoma brucei rhodesiense) (UniProt Q95PM0); assay: Inhibition of recombinant Trypanosoma brucei rhodesain expressed in Pichia pastoris at 100 uM using Z-FR-AMC as substrate preincubated for 10 mins followed by substrate addition and measured at 12 sec interval for 5 mins by fluorimetric analysis relative to control; details: time 15.0 min; procedure, shortened: as §2
Schistosoma mansoni [13] = assay: Inhibition of recombinant Schistosoma mansoni SmCB1 expressed in Pichia pastoris at 5 uM using Z-FR-AMC as substrate and measured at 23 sec interval for 30 mins without preincubation by fluorimetric analysis relative to control
Procedure, shortened: (§3)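 SmCB1 (recombinant, 8 nM) in 0.1 M sodium acetate pH 5.5 with 0.01% Triton X-100 and 4 mM β-mercaptoethanol. Compound at 5 µM, either not pre-incubated or pre-incubated 10 min with enzyme. Z-FR-AMC 20 µM, fluorescence 340/440 nm every 23 s for 30 min. Inhibition is versus DMSO, with E-64 control; each condition in duplicate.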

Schistosoma mansoni [14] = assay: Inhibition of recombinant Schistosoma mansoni SmCB1 expressed in Pichia pastoris at 5 uM using Z-FR-AMC as substrate preincubated for 10 mins followed by substrate addition and measured at 23 sec interval for 30 mins by fluorimetric analysis relative to control; procedure, shortened: as §3
[15] = molecular target: Cruzipain (Trypanosoma cruzi) (UniProt P25779); assay: Inhibition of recombinant Trypanosoma cruzi cruzain at 100 uM preincubated for 10 mins in presence of 0.1% Triton X-100 relative to control
Procedure, shortened: (§4)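 To test detergent sensitivity, cruzain was pre-incubated 10 min at room temperature with compound with no Triton X-100, 0.01% or 0.1% Triton X-100. Cleavage of Z-FR-AMC was then followed at pH 5.5 in acetate buffer. Percent inhibition was compared across detergent levels.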

[16] = molecular target: Cruzipain (Trypanosoma cruzi) (UniProt P25779); assay: Inhibition of recombinant Trypanosoma cruzi cruzain at 100 uM preincubated for 10 mins in presence of 0.01% Triton X-100 relative to control; procedure, shortened: as §4
[17] = molecular target: Cruzipain (Trypanosoma cruzi) (UniProt P25779); assay: Inhibition of recombinant Trypanosoma cruzi cruzain at 100 uM preincubated for 10 mins in absence of Triton X-100 relative to control; procedure, shortened: as §4
[18] = molecular target: Cruzipain (Trypanosoma cruzi) (UniProt P25779); assay: Inhibition of recombinant Trypanosoma cruzi cruzain at 100 uM preincubated with BSA for 5 mins followed by incubation with enzyme for 5 mins followed by substrate addition relative to control; details: time 10.0 min
Procedure, shortened: (§5)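 For BSA sensitivity, compound was held 5 min with BSA (2 mg/mL in 0.001% Triton X-100), then 5 min with 1 nM cruzain, before substrate was added and activity monitored. Parallel runs omitted BSA under otherwise identical conditions.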

[19] = molecular target: Cruzipain (Trypanosoma cruzi) (UniProt P25779); assay: Inhibition of recombinant Trypanosoma cruzi cruzain at 100 uM preincubated with enzyme for 5 mins followed by substrate addition in absence of BSA relative to control; procedure, shortened: as §5
[20] = system: Trypanosoma brucei brucei; assay: Trypanocidal activity against Trypanosoma brucei brucei Squib 427 assessed as reduction in parasite viability; format: functional, organism-based
[21] = system: Trypanosoma brucei rhodesiense; assay: Trypanocidal activity against Trypanosoma brucei rhodesiense STI B900 assessed as reduction in parasite viability; format: functional, organism-based
Trypanosoma cruzi = assay: Trypanocidal activity against Trypanosoma cruzi Tulahuen C4 assessed as reduction in parasite viability; format: functional, organism-based

Sequence of Cruzipain (Trypanosoma cruzi) (P25779 123-467 limits assumed): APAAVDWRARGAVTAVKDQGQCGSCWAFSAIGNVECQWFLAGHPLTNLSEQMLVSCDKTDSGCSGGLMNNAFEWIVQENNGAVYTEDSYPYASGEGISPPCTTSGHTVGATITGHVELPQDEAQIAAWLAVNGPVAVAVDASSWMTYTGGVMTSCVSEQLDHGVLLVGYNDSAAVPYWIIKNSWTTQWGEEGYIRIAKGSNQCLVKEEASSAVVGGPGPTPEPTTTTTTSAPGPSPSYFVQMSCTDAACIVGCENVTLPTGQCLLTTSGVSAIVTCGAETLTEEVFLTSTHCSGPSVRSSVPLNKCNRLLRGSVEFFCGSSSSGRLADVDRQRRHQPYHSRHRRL

inhibition [1] [%]	inhibition [2] [%]	inhibition [3] [%]	inhibition [4] [%]	inhibition (Schistosoma mansoni [13]) [%]	inhibition (Schistosoma mansoni [14]) [%]	SMILES	other results
–	–	–	–	13.6	38.5	COc1ccc(-c2cc3c(nn2)-c2ccccc2C3=O)cc1	–
–	–	–	–	4.7	50	Cc1ccc(CSCc2ccc(C(=O)NC3CC3)o2)cc1	–
18.4	42	41	69.4	0	47.3	Cc1cc(NC(=O)c2cccc(C(F)(F)F)c2)n(-c2nc(-c3ccc4c(c3)OCO4)cs2)n1	–
7	37.3	27.6	72.7	48.3	50	COc1ccc(Br)cc1C1Nc2ccc3ccccc3c2C2=C1C(=O)CC(c1ccccc1)C2 (centres undefined)	–
16.8	44.2	25.9	53.8	–	–	COc1nc(Nc2ccc(C(C)C)cc2)nc(OC)n1	–
17.3	19.8	4.7	80.9	–	–	Cc1ccc(Nc2nc(-c3ccccn3)cs2)cc1	–
–	–	–	–	36.8	0.3	O=C1C2=C(Nc3ccccc3SC2c2ccccc2)c2ccccc21 (centres undefined)	–
77.6	49.5	27.9	20.2	–	–	COc1ccc(C(=O)NC(c2ccc(Cl)cc2Cl)c2cc(Cl)c3cccnc3c2O)cc1 (centres undefined)	–
17	50.7	26.7	46.4	–	–	CCCCCC(=O)N1c2ccccc2N=C2CC(c3ccc(OC)c(OC)c3)CC(O)=C2C1c1ccc(C(F)(F)F)cc1 (centres undefined)	–
–	–	–	–	36.3	9.5	CCOc1cc(Cl)c(C(C)NC(=O)c2cccc(OC)c2)cc1OCC (centres undefined)	–
17.4	86.9	42.8	18.3	–	–	O=C(Nc1ccc(-c2nc3ccccc3[nH]2)cc1)c1ccc(Cl)c(Cl)c1	–

Second part, the compound before the results:

SMILES	inhibition [1] [%]	inhibition [2] [%]	inhibition [3] [%]	inhibition [4] [%]	inhibition (Schistosoma mansoni [13]) [%]	inhibition (Schistosoma mansoni [14]) [%]	other results
FC(F)(F)c1cccc(CNC2CCN(CCc3ccccc3)CC2)c1	23.1	65.1	20.3	70.8	–	–	inhibition [5]: 0%; inhibition [6]: 6%; inhibition [7]: 1%; inhibition [8]: 8%; inhibition [9]: 7%; inhibition [10]: 22%; inhibition [11]: 12%; inhibition [12]: 14%
CC1(c2ccccc2)Nc2ccccc2-c2nc3ccccc3n21 (centres undefined)	–	–	–	–	49.7	5.2	–
COCCNCC(O)Cn1c2ccc(Cl)cc2c2cc(Cl)ccc21 (centres undefined)	18.4	42.1	33.6	62.4	–	–	inhibition [5]: 14%; inhibition [6]: 28%; inhibition [7]: 14%; inhibition [8]: 3%; inhibition [9]: 50%; inhibition [10]: 67%; inhibition [11]: 38%; inhibition [12]: 48%; inhibition [15]: 47.3%; inhibition [16]: 25.5%; inhibition [17]: 100%; inhibition [18]: 61.3%; inhibition [19]: 87.9%; pIC50 [20]: 6.15; pIC50 [21]: 6.40
Cc1ccc(CN2CCC(C(=O)Nc3ccc(-c4cc5ccccc5[nH]4)cc3)CC2)o1	–	–	–	–	9	73	–
Cc1cc(Nc2ccc(C)c(Cl)c2)n2nc(C(F)(F)F)nc2n1	23.9	47.2	27.7	57.8	–	–	inhibition [5]: 2%; inhibition [6]: 4%; inhibition [7]: 5%; inhibition [8]: 1%; inhibition [9]: 25%; inhibition [10]: 16%; inhibition [11]: 16%; inhibition [12]: 15%; pIC50 [20]: 4.49
Cc1cc(NC(=O)C2c3ccccc3C(=O)N(CC(C)C)C2c2cccs2)no1 (centres undefined)	–	–	–	–	44.9	0	–
COc1ccc2sc(N(Cc3cccnc3)C(=O)c3ccc(C#N)cc3)nc2c1	53	72.3	50.7	76.9	–	–	inhibition [5]: 9%; inhibition [6]: 7%; inhibition [7]: 10%; inhibition [8]: 21%; pIC50 [20]: 4.49
CCOC(=O)c1c(C)n(-c2ccccc2)c2ccc(OC(=O)c3cc(OC)c(OC)c(OC)c3)cc12	36.8	51.7	38.5	74.4	–	–	inhibition [5]: 10%; inhibition [6]: 19%; inhibition [7]: 4%; inhibition [8]: 14%
CC(C)(C)c1ccc(O)c(CNC2CCCCC2)c1	–	–	–	–	4.1	48	–
CC(=O)c1ccc(NC(=O)CSc2nc(-c3ccccc3Cl)ns2)cc1	55.2	76.6	39.9	67.5	–	–	inhibition [5]: 10%; inhibition [6]: 23%; inhibition [7]: 10%; inhibition [8]: 43%; pIC50 (Trypanosoma cruzi): 4.49; pIC50 [20]: 4.49; pIC50 [21]: 4.49
CC(O)(c1ccc(Cl)cc1)C(CN1CCCCC1)c1ccccc1 (centres undefined)	11.9	54.1	13.9	50.4	–	–	–
COc1cccc(C(=O)NC(c2ccc(C)cc2)c2cc(Cl)c3cccnc3c2O)c1 (centres undefined)	8.7	54.5	31.4	43.9	–	–	–
COc1ccc(OC)c(C2C3=C(CC(C)(C)CC3=O)N(c3ccc(Cl)c(Cl)c3)C3=C2C(=O)CC(C)(C)C3)c1	28.5	72	16.6	53.3	–	–	–
CCOc1ccccc1CNC(=O)C1c2ccccc2C(=O)N(CC(C)C)C1c1cccs1 (centres undefined)	45.6	55.7	34.3	71.4	–	–	–
Nc1ccc(-c2nc3cc(Cc4ccc5[nH]c(-c6ccc(N)cc6)nc5c4)ccc3[nH]2)cc1	20.2	98.2	86.6	90.1	–	–	–
Clc1ccc2[nH]c3c(NCCCN4CCOCC4)ncnc3c2c1	67	62.5	48.9	72.9	–	–	–

— ChEMBL document CHEMBL4665666, “Discovery and characterization of trypanocidal cysteine protease inhibitors from the 'malaria box'” (Eur J Med Chem, 2019)
